SR-BI DiI inh – mouse SR-BI HDL lipid transfer inhibition; inhibition, % at 12.5 µM; 320,000 compounds, 0.96% hits; Q61009; ldlA[mSR-BI] CHO cells, DiI-HDL uptake fluorescence, 3 h; AID 488896;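 active = mean replicate inhibition of at least 70% and a set share of replicates each scoring 70 or more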
SR-BI uptake up – enhances SR-BI lipid uptake from DiI-HDL | CHO ldlA[mSR-BI] cells, DiI-HDL uptake fluorescence, 3 h; 100 = double the neutral-control signal | activation, % at 12.5 µM | 320,000 compounds, 0.096% hits;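 active = mean replicate activation of at least 60% and every replicate at or above 60%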
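Test system: SR-BI-overexpressing, LDLR-lacking CHO cells. Measured by: DiI fluorescence, bottom read. Medium: Ham's F12 with 0.5% BSA, HEPES 25 mM, pH 7.4. Timing: 3 h uptake period with compound, 37 °C.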
JMJD2C inh – blocks human GASC-1 demethylase activity; inhibition, % at 2.35 µM; 330,000 compounds, 0.069% hits; Q9H3R0; GST-JMJD2C(1-420) H3K9me3 demethylation, DELFIA europium;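 active = more than half of a compound's replicate wells show inhibition beyond 50%, single wells judged on their own value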;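 also: signal counts dimethyl H3K9 product captured on neutravidin plate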
AHR activator – activators of human aryl hydrocarbon receptor; activation, % at 5 µM; AHR-responsive luciferase reporter cells, luminescence; P35869; 320,000 compounds, 2.5% hits; AID 2796; in the data active = activation above about 47%
Target sequence (P35869 whole entry, looked up): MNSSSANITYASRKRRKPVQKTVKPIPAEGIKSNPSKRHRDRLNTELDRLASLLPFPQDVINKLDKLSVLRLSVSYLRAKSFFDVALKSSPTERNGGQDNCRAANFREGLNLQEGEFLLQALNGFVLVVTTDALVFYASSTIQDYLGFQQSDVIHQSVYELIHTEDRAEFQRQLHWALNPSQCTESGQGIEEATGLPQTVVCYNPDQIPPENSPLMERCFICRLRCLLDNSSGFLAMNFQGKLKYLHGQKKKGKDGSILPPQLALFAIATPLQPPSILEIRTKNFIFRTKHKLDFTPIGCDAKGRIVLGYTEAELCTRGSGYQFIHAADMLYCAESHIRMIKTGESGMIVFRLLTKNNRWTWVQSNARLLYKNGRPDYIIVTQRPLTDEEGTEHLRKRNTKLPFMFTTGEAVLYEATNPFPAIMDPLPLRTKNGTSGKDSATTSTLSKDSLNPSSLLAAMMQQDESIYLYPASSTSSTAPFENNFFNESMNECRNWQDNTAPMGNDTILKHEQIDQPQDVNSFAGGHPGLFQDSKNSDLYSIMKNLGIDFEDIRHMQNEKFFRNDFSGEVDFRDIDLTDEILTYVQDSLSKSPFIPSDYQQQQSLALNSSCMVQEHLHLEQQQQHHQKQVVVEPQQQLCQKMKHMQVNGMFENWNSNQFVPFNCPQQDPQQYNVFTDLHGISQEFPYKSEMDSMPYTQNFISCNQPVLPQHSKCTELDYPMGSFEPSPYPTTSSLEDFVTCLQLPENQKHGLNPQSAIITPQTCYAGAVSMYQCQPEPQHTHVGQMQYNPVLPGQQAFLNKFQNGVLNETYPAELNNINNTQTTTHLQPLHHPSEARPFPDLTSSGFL
GAA850 FXN act – activators of GAA850 frataxin (FXN) promoter | HEK293 lucGAA850 FXN promoter luciferase reporter, 24 h; percent of 10 µM SAHA response | activation, % at 6 µM | 360,000 compounds, 0.56% hits | AID 540364;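 active = activation above the average of all compounds screened plus 3 SD, cutoff fixed separately per campaign, cut at about 7.5% in these data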
GAA30 counter – GAA30 FXN promoter activation counter-screen. shares compounds with GAA850 FXN act. HEK293 lucGAA30 FXN promoter luciferase, 24 h; DMSO = 0%, 5 µM ipriflavone = 100%. activation, % at 6 µM. 1,900 compounds, 66% hits;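 active = mean activation above the mean of solvent-only control wells plus 3 SD, cut at about 22% in these data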;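 also: counterscreen of GAA850 promoter hits where activity marks nonselective or luminescence artifacts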
GAA850 confirm – GAA850 FXN promoter activation confirmation; shares compounds with GAA850 FXN act; HEK293 lucGAA850 FXN promoter luciferase reporter, 24 h; 100% = activation by SAHA; activation, % at 6 µM; 1,900 compounds, 86% hits; AID 588351;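 active = mean activation above a set limit taken from the primary screen, cut at about 8% in these data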
Large screens that a line does not name were inactive (follow-up assays come after a bar, where shown). Hits are enriched below; roughly 3.7% of the tested compounds scored in any of these assays.

c1cnc2c(SCc3ccc(-c4nnco4)cc3)cccc2c1	GAA850 FXN act 8.4 | GAA30 counter 73.9 | GAA850 confirm 26.6
Oc1ccc2ccccc2c1C=Nc1ccccc1Br	none
O=[N+]([O-])c1ccc(-c2cn3ccccc3n2)cc1	GAA850 FXN act 9.2 (no result: SR-BI DiI inh, SR-BI uptake up) | GAA30 counter 107.6 | GAA850 confirm 50.3
COc1ccnc(NCc2ccc(Cl)cc2)c1C#N	GAA850 FXN act 10.4 | GAA30 counter 54.7 | GAA850 confirm 20.1
CC(NCC(O)COc1ccccc1)C1COc2ccccc2O1 (stereo not given)	none
COc1ccc(CC(N)c2csc(NC(=O)Nc3ccccc3Cc3ccccc3)n2)cc1 (stereo not given)	GAA850 FXN act 14.9 (no result: SR-BI DiI inh, SR-BI uptake up, JMJD2C inh, AHR activator) | GAA30 counter inactive | GAA850 confirm 7.7
Cc1oc2c(cc(NS(=O)(=O)c3ccc(C(C)C)cc3)c3ccccc32)c1C(=O)O	none
COc1cc(C#Cc2c(-c3cncn3C)n(C)c3ccc(Br)cc23)cc(OC)c1	none (no result: JMJD2C inh)
COCCn1c(C)cc(C(=O)COC(=O)c2ccc3ncsc3c2)c1C	GAA850 FXN act 7.8 | GAA30 counter 93.3 | GAA850 confirm 32.2
Cc1ccc(-c2nnc3c4ccccc4c(C)nn23)cc1S(=O)(=O)N1CCN(CCO)CC1	GAA850 FXN act 7.6 | GAA30 counter 32 | GAA850 confirm 17
Clc1ccc(-c2cnc3cccnn23)cc1	GAA850 FXN act 9.0 (no result: SR-BI DiI inh, SR-BI uptake up, JMJD2C inh, AHR activator) | GAA30 counter 38 | GAA850 confirm 15
CCOC(=O)N1CCC(NC(=O)c2cc3c(-c4ccc(Cl)cc4)nn(C)c3s2)CC1	none (no result: JMJD2C inh)
Cc1ccc(NC(=O)c2ccoc2C)cc1C	none
COc1cnn(-c2ccc(C)cc2)c(=O)c1SCc1ccccc1	GAA850 FXN act 7.9 (no result: SR-BI DiI inh, SR-BI uptake up) | GAA30 counter 65.6 | GAA850 confirm 24.8
Cc1cccc(CSc2cccc3cccnc23)c1	GAA850 FXN act 24.6 | GAA30 counter inactive | GAA850 confirm inactive
CCn1c(O)c(/C=C2\C=Nc3ccccc32)sc1=Nc1ccccc1	SR-BI DiI inh 79.9, GAA850 FXN act 12.7 | GAA30 counter 60.0 | GAA850 confirm 27.1
COCCn1c(SCc2nc3ccccc3s2)nc2ccccc21	GAA850 FXN act 8.4 | GAA30 counter 99.1 | GAA850 confirm 31.1
O=C1c2cccc3cccc(c23)C(=O)N1c1nccs1	none
COc1ccc(S(=O)(=O)Nc2ccccn2)cc1C(=O)Nc1ccccc1	none
Clc1ccc(-c2noc(CSc3nnc(Cc4cccs4)n3-c3ccccc3)n2)cc1	GAA850 FXN act 15.5 | GAA30 counter inactive | GAA850 confirm inactive
O=C(CCNS(=O)(=O)c1ccc(OC(F)(F)F)cc1)NC1CC1	none
Cc1cc(C)nc(SC2c3cccc4cccc(c34)C2NS(=O)(=O)c2ccccc2)n1 (stereo not given)	GAA850 FXN act 8.6 | GAA30 counter inactive | GAA850 confirm 14
Cc1ccc(C(=O)NC2CC3CCC(C2)N3C)cc1 (stereo not given)	none
COCC(C)n1c(C)cc(C(=O)COC(=O)/C=C/c2cccc(F)c2)c1C (stereo not given)	none (no result: SR-BI DiI inh, SR-BI uptake up)
Cn1cccc1/C=C1\CCC/C(=C\c2cccn2C)C1=O	JMJD2C inh inconclusive, GAA850 FXN act 12.3 | GAA30 counter 98.9 | GAA850 confirm 38.8
Cc1cccnc1Nc1nc(-c2ccc(O)c(O)c2)cs1	GAA850 FXN act 13.9 | GAA30 counter 106.7 | GAA850 confirm 50.5
Cc1cccc(NCc2ccc(N(C)C)cc2)n1	none
CCN1CCN(C(=O)c2oc(=O)c3ccccc3c2-c2ccc(C)cc2)CC1	GAA850 FXN act 15.5 | GAA30 counter inactive | GAA850 confirm inactive
CN(Cc1ccccc1)C(=O)COC(=O)C12CC3CC(CC(Br)(C3)C1)C2	none
CC(=O)Nc1ccc(NC(=O)c2nc(S(=O)(=O)Cc3ccccc3)ncc2Cl)cc1	none
CC(NS(=O)(=O)c1ccc(Br)cc1)C(c1cccs1)N1CCN(C)CC1 (stereo not given)	GAA850 FXN act 17 | GAA30 counter inactive | GAA850 confirm inactive
O=[N+]([O-])c1ccc(Sc2nc3ccccc3o2)c([N+](=O)[O-])c1	GAA850 FXN act 16 | GAA30 counter inactive | GAA850 confirm 46
O=C(c1cc2ccccc2o1)c1cccs1	GAA850 FXN act 8.3 | GAA30 counter 116.9 | GAA850 confirm 40.2
O=C(NCCN1CCOCC1)NC1(C(F)(F)F)Oc2ccc(Cl)cc2O1 (stereo not given)	GAA850 FXN act 15 | GAA30 counter 36 | GAA850 confirm 20
Cc1ccc(C)c(NC(=O)CN(C)C(=O)c2ccc3c(=O)n4c(nc3c2)CCC4)c1	none
Cc1ccnc(Nc2nc(-c3ccc(O)c(O)c3)cs2)c1	AHR activator 55.3, GAA850 FXN act 17.5 | GAA30 counter 90.8 | GAA850 confirm 41.7
Cc1ccc(N(C(=O)Cc2cccs2)C(C(=O)NC2CCCCC2)c2ccccn2)cc1C (stereo not given)	GAA850 FXN act 13 | GAA30 counter inactive | GAA850 confirm 11
N#Cc1c(N)nc(SCc2ccccn2)c(C#N)c1-c1cccs1	GAA850 FXN act 20.4 | GAA30 counter 25.9 | GAA850 confirm 18.8
COC(=O)c1c(NC(=O)CN2CCC3(O)CCCCC3C2c2ccc(OC)cc2OC)sc(C)c1C (stereo not given)	GAA850 FXN act 10 | GAA30 counter 26 | GAA850 confirm inactive
Cc1ccc(N/C=C2/Sc3ccccc3NC2=O)cc1	none
N#C/C(=C\c1cccs1)C(=O)Nc1nccs1	GAA850 FXN act 9.2 | GAA30 counter 105.7 | GAA850 confirm 27.8
COc1ccc(C2=Nn3c(nnc3-c3ccco3)SC2)cc1OC	GAA850 FXN act 10.5 | GAA30 counter 36.8 | GAA850 confirm 19.6
CCN(CC)S(=O)(=O)c1cccc(C(=O)N/N=C/c2ccc(O)c(O)c2O)c1	none
CCN(CC)CCNC(=O)c1ccc(NC(=O)c2ccc(F)cc2F)cc1	none
CC(Sc1ccc(Cl)cc1)C(=O)Nc1ccc2c(c1)OCO2 (stereo not given)	none
CCOc1cc(C(=O)NC)cc(Br)c1OC	none (no result: SR-BI DiI inh, SR-BI uptake up)
Cc1cc(C)n2nc(SCC(=O)N3CCCCC3C)nc2n1 (stereo not given)	none
CCN(CC(=O)NCc1cccs1)C(=O)COc1ccc(C(N)=O)cc1	none (no result: JMJD2C inh)
CCCC(=O)Nc1nc2ccc(NC(=O)c3ccc(Br)o3)cc2s1	none (no result: SR-BI DiI inh, SR-BI uptake up)
Cc1cccc(NC(=O)c2cnc3sccn3c2=O)c1C	none (no result: SR-BI DiI inh, SR-BI uptake up, AHR activator)
O=C1/C(=C/c2ccccc2)Oc2cc(OC(=O)N3CCOCC3)ccc21	GAA850 FXN act 7.8 | GAA30 counter 61.6 | GAA850 confirm 23.7
CC(=O)N(C)c1ccc(N=Cc2c(O)ccc3ccccc23)cc1	none
CN(CCOC(=O)c1cccc(F)c1)Cc1ccccc1	none
CCn1cnc2cc(NCc3cccs3)ccc21	none
N/C(=N\OC(=O)c1cc(Cl)ccc1Cl)c1cccnc1	none
